Assay results published in ChEMBL document CHEMBL5724801, “EUbOPEN Chemogenomics Library - Multiplex” (2024).
Several values for one entry are separate records, joined by “and”; a condition that tells them apart may be missing. Equal entries are not always repeated.

Legend:
Assay type in all cases: toxicity, cell-based
HEK-293T = assay: Multiplex assay against HEK293T; conditions: human
Method in brief: (§1)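 At seeding, live cells were stained with Hoechst33342, BioTracker Green Microtubule Cytoskeleton Dye, MitoTracker Red and Annexin V Alexa Fluor 680. After compound addition they were imaged on a CQ1 microscope at 37°C and 5% CO2, and CellPathfinder machine-learning gating sorted them into Hoechst high-intensity objects or normal cells, with normal cells further split into healthy, pyknosed or fragmented nuclei and pyknosed cells into mitotic or apoptotic. Tubulin, mitochondrial-mass and membrane-permeability phenotypes are given as per cents of cells with healthy nuclei.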

U2OS = assay: Multiplex assay against U2OS; conditions: human; method in brief: as §1
Fibroblast = assay: Multiplex assay against human fibroblast; method in brief: as §1
[1] = 12 h, 1 µM, compound concentration 1 uM
[2] = 12 h, 10 µM, compound concentration 10 uM
[3] = 24 h, 1 µM, compound concentration 1 uM
[4] = 24 h, 10 µM, compound concentration 10 uM
[5] = 48 h, 1 µM, compound concentration 1 uM
[6] = 48 h, 10 µM, compound concentration 10 uM

## C[C@H](C[C@H](N)C(=O)O)C(=O)O [2S,4R-4-METHYLGLUTAMATE]
HEK-293T; [1]
  Population Apoptotic (%): 6.61% and 13.76%
  Population Fragmented Nuclei (%): 2.69% and 5.93%
  Population Hoechst High Intensity Objects (%): 0.59% and 0.74%
  Population Membrane Permeable-Phenotype (%): 0% and 5.56%
  Population Mitochondria Different-Phenotype (%): 31.22% and 27.78%
  Population Mitotic Cells (%): 93.39% and 86.24%
  Population Normal (%): 99.41% and 99.26%
  Population Pyknosed Nuclei (%): 36.12% and 80.74%
  Total Cell Count: 337 and 136
HEK-293T; [2]
  Population Apoptotic (%): 7.2% and 16.44%
  Population Fragmented Nuclei (%): 3.38% and 3.49%
  Population Hoechst High Intensity Objects (%): 0%
  Population Membrane Permeable-Phenotype (%): 0%
  Population Mitochondria Different-Phenotype (%): 31.06% and 20%
  Population Mitotic Cells (%): 92.8% and 83.56%
  Population Normal (%): 100%
  Population Pyknosed Nuclei (%): 42.23% and 84.88%
  Population Tubulin-Different-Phenotype (%): 3.73% and 10%
  Total Cell Count: 296 and 172
HEK-293T; [3]
  Population Apoptotic (%): 6.4% and 17.39%
  Population Fragmented Nuclei (%): 1.63% and 2.47%
  Population Healthy Nuclei (%): 75.77% and 26.54%
  Population Hoechst High Intensity Objects (%): 0.36% and 0%
  Population Membrane Permeable-Phenotype (%): 1.67% and 0%
  Population Mitochondria Different-Phenotype (%): 13.13% and 13.95%
  Population Mitotic Cells (%): 93.6% and 82.61%
  Population Normal (%): 99.64% and 100%
  Population Tubulin-Different-Phenotype (%): 10.5% and 2.33%
HEK-293T; [4]
  Population Apoptotic (%): 10.99% and 23.73%
  Population Fragmented Nuclei (%): 1.21% and 2.99%
  Population Healthy Nuclei (%): 80.4% and 38.31%
  Population Hoechst High Intensity Objects (%): 0%
  Population Membrane Permeable-Phenotype (%): 0.5% and 0%
  Population Mitochondria Different-Phenotype (%): 14.57% and 6.49%
  Population Mitotic Cells (%): 89.01% and 76.27%
  Population Normal (%): 100%
  Population Tubulin-Different-Phenotype (%): 7.29% and 2.6%
  Total Cell Count: 495 and 201
HEK-293T; [5]
  Population Fragmented Nuclei (%): 3.3% and 2.56%
  Population Healthy Nuclei (%): 86.59% and 58.46%
  Population Hoechst High Intensity Objects (%): 0% and 2.5%
  Population Membrane Permeable-Phenotype (%): 4.15% and 2.63%
  Population Mitochondria Different-Phenotype (%): 11.93% and 28.95%
  Population Mitotic Cells (%): 93.48% and 76.32%
  Population Normal (%): 100% and 97.5%
HEK-293T; [6]
  Population Apoptotic (%): 11.21% and 22.54%
  Population Fragmented Nuclei (%): 1.13% and 2.5%
  Population Healthy Nuclei (%): 90.25% and 75.31%
  Population Hoechst High Intensity Objects (%): 0% and 0.93%
  Population Membrane Permeable-Phenotype (%): 3.93% and 1.24%
  Population Mitochondria Different-Phenotype (%): 12.14% and 16.6%
  Population Mitotic Cells (%): 88.79% and 77.46%
  Population Normal (%): 100% and 99.07%
  Population Pyknosed Nuclei (%): 8.62% and 22.19%
U2OS; [1]
  Population Apoptotic (%): 31.91% and 61.54%
  Population Fragmented Nuclei (%): 3.36% and 4%
  Population Healthy Nuclei (%): 85.37% and 85.6%
  Population Hoechst High Intensity Objects (%): 0%
  Population Membrane Permeable-Phenotype (%): 2.25% and 5.61%
  Population Mitochondria Different-Phenotype (%): 0% and 3.74%
  Population Mitotic Cells (%): 68.09% and 38.46%
  Population Normal (%): 100%
  Population Pyknosed Nuclei (%): 11.27% and 10.4%
  Population Tubulin-Different-Phenotype (%): 0.28% and 0%
U2OS; [2]
  Population Apoptotic (%): 36.84% and 47.06%
  Population Fragmented Nuclei (%): 0.57% and 3.31%
  Population Healthy Nuclei (%): 88.51% and 85.43%
  Population Hoechst High Intensity Objects (%): 0%
  Population Membrane Permeable-Phenotype (%): 1.95% and 3.88%
  Population Mitochondria Different-Phenotype (%): 0.32% and 6.98%
  Population Mitotic Cells (%): 63.16% and 52.94%
  Population Normal (%): 100%
  Population Pyknosed Nuclei (%): 10.92% and 11.26%
  Population Tubulin-Different-Phenotype (%): 3.25% and 0.78%
  Total Cell Count: 348 and 151
U2OS; [3]
  Population Apoptotic (%): 54.55% and 80%
  Population Fragmented Nuclei (%): 3.12% and 6.67%
  Population Healthy Nuclei (%): 86.79% and 84.24%
  Population Hoechst High Intensity Objects (%): 0% and 0.6%
  Population Membrane Permeable-Phenotype (%): 1.48% and 3.6%
  Population Mitochondria Different-Phenotype (%): 0% and 5.04%
  Population Mitotic Cells (%): 45.45% and 20%
  Population Normal (%): 100% and 99.4%
  Population Pyknosed Nuclei (%): 10.09% and 9.09%
  Population Tubulin-Different-Phenotype (%): 0.42% and 0%
U2OS; [4]
  Population Apoptotic (%): 38.3% and 31.25%
  Population Fragmented Nuclei (%): 0.43% and 1.99%
  Population Healthy Nuclei (%): 89.42% and 90.05%
  Population Hoechst High Intensity Objects (%): 0.22% and 0%
  Population Membrane Permeable-Phenotype (%): 1.45% and 3.31%
  Population Mitochondria Different-Phenotype (%): 0.48% and 3.87%
  Population Mitotic Cells (%): 61.7% and 68.75%
  Population Normal (%): 99.78% and 100%
  Population Pyknosed Nuclei (%): 10.15% and 7.96%
  Population Tubulin-Different-Phenotype (%): 1.45% and 0.55%
  Total Cell Count: 464 and 201
U2OS; [5]
  Population Apoptotic (%): 50% and 51.52%
  Population Fragmented Nuclei (%): 3.72% and 3.91%
  Population Healthy Nuclei (%): 89.03% and 84.34%
  Population Hoechst High Intensity Objects (%): 0%
  Population Membrane Permeable-Phenotype (%): 1.47% and 2.11%
  Population Mitochondria Different-Phenotype (%): 0% and 2.95%
  Population Mitotic Cells (%): 50% and 48.48%
  Population Normal (%): 100%
  Population Pyknosed Nuclei (%): 7.24% and 11.74%
  Population Tubulin-Different-Phenotype (%): 1.02% and 1.27%
U2OS; [6]
  Population Apoptotic (%): 54.05% and 54.84%
  Population Fragmented Nuclei (%): 2.19% and 2.47%
  Population Healthy Nuclei (%): 89.7% and 89.01%
  Population Hoechst High Intensity Objects (%): 0%
  Population Membrane Permeable-Phenotype (%): 1.1% and 1.23%
  Population Mitochondria Different-Phenotype (%): 0.12% and 1.23%
  Population Mitotic Cells (%): 45.95% and 45.16%
  Population Normal (%): 100%
  Population Pyknosed Nuclei (%): 8.11% and 8.52%
  Population Tubulin-Different-Phenotype (%): 1.47% and 0.31%
  Total Cell Count: 913 and 364
Fibroblast; [1]
  Population Apoptotic (%): 17.14% and 40%
  Population Fragmented Nuclei (%): 10.46% and 7.78%
  Population Healthy Nuclei (%): 66.67% and 77.25%
  Population Hoechst High Intensity Objects (%): 0%
  Population Membrane Permeable-Phenotype (%): 1.96% and 3.1%
  Population Mitochondria Different-Phenotype (%): 8.82% and 6.98%
  Population Mitotic Cells (%): 82.86% and 60%
  Population Normal (%): 100%
  Population Pyknosed Nuclei (%): 22.88% and 14.97%
  Population Tubulin-Different-Phenotype (%): 9.8% and 13.95%
  Total Cell Count: 153 and 167
Fibroblast; [2]
  Population Apoptotic (%): 12.5% and 8.57%
  Population Fragmented Nuclei (%): 12.57% and 5.6%
  Population Healthy Nuclei (%): 64.57% and 79.31%
  Population Hoechst High Intensity Objects (%): 0%
  Population Mitochondria Different-Phenotype (%): 11.5% and 11.96%
  Population Mitotic Cells (%): 87.5% and 91.43%
  Population Normal (%): 100%
  Population Pyknosed Nuclei (%): 22.86% and 15.09%
  Population Tubulin-Different-Phenotype (%): 17.7% and 19.02%
  Total Cell Count: 175 and 232
Fibroblast; [3]
  Population Fragmented Nuclei (%): 9.47% and 7.6%
  Population Healthy Nuclei (%): 73.16% and 83.04%
  Population Hoechst High Intensity Objects (%): 0%
  Population Membrane Permeable-Phenotype (%): 3.6% and 1.41%
  Population Mitochondria Different-Phenotype (%): 2.16% and 9.86%
  Population Mitotic Cells (%): 90.91% and 68.75%
  Population Normal (%): 100%
  Population Pyknosed Nuclei (%): 17.37% and 9.36%
  Population Tubulin-Different-Phenotype (%): 12.95% and 10.56%
  Total Cell Count: 190 and 171
Fibroblast; [4]
  Population Apoptotic (%): 19.35% and 15.79%
  Population Fragmented Nuclei (%): 10.38% and 3.95%
  Population Healthy Nuclei (%): 72.68% and 87.72%
  Population Hoechst High Intensity Objects (%): 0%
  Population Membrane Permeable-Phenotype (%): 6.02% and 0%
  Population Mitochondria Different-Phenotype (%): 6.02% and 4.5%
  Population Mitotic Cells (%): 80.65% and 84.21%
  Population Normal (%): 100%
  Population Pyknosed Nuclei (%): 16.94% and 8.33%
  Population Tubulin-Different-Phenotype (%): 18.05% and 14.5%
  Total Cell Count: 183 and 228
Fibroblast; [5]
  Population Apoptotic (%): 16.67% and 37.5%
  Population Fragmented Nuclei (%): 6.91% and 10.23%
  Population Healthy Nuclei (%): 84.79% and 85.23%
  Population Hoechst High Intensity Objects (%): 0%
  Population Membrane Permeable-Phenotype (%): 1.63% and 1.33%
  Population Mitotic Cells (%): 83.33% and 62.5%
  Population Normal (%): 100%
  Population Pyknosed Nuclei (%): 8.29% and 4.55%
  Population Tubulin-Different-Phenotype (%): 10.33% and 18%
  Total Cell Count: 217 and 176
Fibroblast; [6]
  Population Apoptotic (%): 28.57% and 21.43%
  Population Fragmented Nuclei (%): 9.04% and 3.43%
  Population Healthy Nuclei (%): 83.51% and 90.56%
  Population Hoechst High Intensity Objects (%): 0%
  Population Membrane Permeable-Phenotype (%): 0% and 2.37%
  Population Mitotic Cells (%): 71.43% and 78.57%
  Population Normal (%): 100%
  Population Pyknosed Nuclei (%): 7.45% and 6.01%
  Population Tubulin-Different-Phenotype (%): 10.83% and 15.64%
  Total Cell Count: 188 and 233
